Reference: the array DNA melting data of Ke et al. (doi:10.1101/2024.01.08.574731)

Experiments:
[1] = folding enthalpy; higher = less favourable; fluorescence melt of hairpins on a sequencing array, two-state fit; conditions: sodium 0.088 M
How it was run: (§1)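 In 50 mM Na-HEPES pH 8.0 containing 25 mM NaCl, hairpins from the library on a sequenced MiSeq flow cell were imaged for Cy3 fluorescence at 2.5 °C steps up to 60 °C, with Cy3 and quencher oligos annealed. After normalisation to pre-quench Cy3 and to control constructs, two-state fits with bootstrapping gave melting temperature and folding enthalpy. Four replicates were combined by inverse-variance weighting, and fitted temperatures were shifted up by 9.35 °C to match UV melts.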

[2] = melting temperature; fluorescence melt of hairpins on a sequencing array, two-state fit, raised by 9.35 °C to match UV melts; conditions: sodium 0.088 M
How it was run: as §1

Sequence	folding enthalpy [1] [kcal/mol]	Tm [2] [°C]
AATCGGAAACGATT (((((....)))))	-22.9	44.5
GTTCAGCGAAAGCTTAAC (((.(((....))).)))	-30.2	40.9
GAAAACGGAAACGTTTCC (.(((((....))))).)	-15.1	34.1
GATCGGGTCGCCGATC ((((((....))))))	-7.84	65.3
GCTACGCGAAAGCCAAGC (((..((....))..)))	-13.3	34.9
GGCAACCGAAAGGTGCC (((.(((....))))))	-33.6	66.4
CGAACCGGAAACGGTCG (((.(((....))))))	-23	51.4
GATCCCTTCCGGGATC ((((((....))))))	-35.3	59.5
GATCGAGGCTCGATC ((((((...))))))	-42.1	55.5
GCTCGCCGAAAGGCAGC (((.(((....))))))	-19.9	62.6
GCCCAGGGAAACCCGGGC ((((.((....)).))))	-37.4	57.8
CGGTCTCGGAAACGACCG (((..(((....))))))	-30	46.7
GCCCCCTCGAAAGAGGGC (((..(((....))))))	-6	37.6
GCGAAGACTCGC ((((....))))	-15.8	44.8
GCAAAGGGAAACCTTCGC ((.((((....)))).))	-26.8	39.2
GCGAGTTCTCGC ((((....))))	-25.6	56.2
GCGCATGGAAACATGCAC (.(((((....))))).)	-12.5	47.1
GCAGCGCGAAAGCGTAGC ((..(((....)))..))	-15.9	56.4
GTGGTAGGAAACTATCGC (.(.(((....))).).)	-18.1	31.1
GGGGTTGGAAACAGTCCC (((..((....))..)))	-24.5	36
GTCTGCACGAAAGTGGAC (((..(((....))))))	-15	34.7
GATCTCACGAGAGATC ((((((....))))))	-39.5	52.3
GGTCAGAAATGACC (((((....)))))	-28.2	53.6
GGCCATGGAAACACGGCC ((((.((....)).))))	-45.4	51.7

Sequence	folding enthalpy [1] [kcal/mol]	Tm [2] [°C]
GCGAGCCCGAAAGGGCGC (((..(((....))))))	-7.38	55.8
GATCGTCCAAACGATC ((((((....))))))	-42.7	55.2
GCCGCAGGAAACTGCAGC ((.((((....)))).))	-19	49
GGTGTTGGAAACAACACC (((((((....)))))))	-38.4	66.5
GATCTCCAACGAGATC ((((((....))))))	-39.3	49.8
GCTTACGAAAGTATCAGC ((((((....)))..)))	-14.2	33.1
GTGAAGGCGAAAGCCCAC (((..(((....))))))	-15.6	46.7
GATCACTCCCGTGATC ((((((....))))))	-47.2	55.8
GCTGAGGGAAACCTTAGC (((.(((....))).)))	-33.7	47.1
GGTGGAGGAAACTCTGCC ((..(((....)))..))	-27	42
CGTTAACGGAAACGTACG (((..(((....))))))	-17.6	37
GAATGGGGAAACTCATTC (((((.(....).)))))	-32.4	40.1
GGATACGAAAGTAATTCC ((((((....)))..)))	-12	27.7
GATCTATTCCTAGATC ((((((....))))))	-29.9	40.4
GCTGCCTCGAAAGAGAGC (((..(((....))))))	-14	42.3
GAACTGAAAAGTTC (((((....)))))	-24.3	46.6
GATCTACCCGTAGATC ((((((....))))))	-42.1	50.8
GGATAGGGAAACCTGTCC (((.(((....))).)))	-30.9	48.2
GCTAGGCGAAAGCCCTGC ((..(((....)))..))	-12.3	39.8
GTGCCTGCGAAAGCACAC (((..(((....))))))	-7.25	55
GTGCAAGGAAACTTGTGC (..((((....))))..)	-22.4	37.4
GAGCGCGAAAGCGACCTC ((((((....)))..)))	-11.8	46.6
GATCATTCTAATGATC ((((((....))))))	-31.9	49.4
